Here are results for 4 compounds from ChEMBL document CHEMBL4765238, “Structure-Based Discovery and Optimization of Benzo[ d]isoxazole Derivatives as Potent and Selective BET Inhibitors for Potential Treatment of Castration-Resistant Prostate Cancer (CRPC)” (J Med Chem, 2018).

The target of assay [1] is T1, Bromodomain-containing protein 4 (Homo sapiens, UniProt O60885). Nature of the assay: Binding affinity to human recombinant His6-tagged BRD4 bromodomain 1 (N44 to E168 residues) expressed in Escherichia coli BL21 (DE3) cells assessed as dissociation constant incubated for 1 hr by isothermal titration calorimetry. On the technique in general: In ITC the heat of successive injections is recorded.

Assay [2] concerns the target T1, Bromodomain-containing protein 4. In words: Binding affinity to human recombinant His6-tagged BRD4 bromodomain 1 (N44 to E168 residues) expressed in Escherichia coli BL21 (DE3) cells assessed as change in entropy incubated for 1 hr by isothermal titration calorimetry.
For assay [3] the target is unchanged. In words: Binding affinity to human recombinant His6-tagged BRD4 bromodomain 1 (N44 to E168 residues) expressed in Escherichia coli BL21 (DE3) cells assessed as change in enthalpy incubated for 1 hr by isothermal titration calorimetry.
The target is the same in assay [4]. Nature of the assay: Binding affinity to human recombinant His6-tagged BRD4 bromodomain 1 (N44 to E168 residues) expressed in Escherichia coli BL21 (DE3) cells assessed as gibbs free energy change incubated for 1 hr by isothermal titration calorimetry.
In assay [5] the target is Bromodomain-containing protein 3 (Homo sapiens) (UniProt Q15059). Nature of the assay: Binding affinity to human recombinant His6-tagged BRD3 bromodomain 1 (P24 to E144 residues) expressed in Escherichia coli BL21 (DE3) cells assessed as change in melting temperature at 200 uM incubated for 30 mins by SYPRO orange dye based thermal shift assay. In short, it runs like this:
(§1)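 Thermal shift assay measuring change in melting temperature of each isolated bromodomain module in the presence of compound versus without.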

Assay [6] concerns the target Bromodomain testis-specific protein (Homo sapiens) (UniProt Q58F21). In words: Binding affinity to human recombinant His6-tagged BRDT bromodomain 1 (N21 to E137 residues) expressed in Escherichia coli BL21 (DE3) cells assessed as change in melting temperature at 200 uM incubated for 30 mins by SYPRO orange dye based thermal shift assay. In short, it runs like this: as §1

The target of assay [7] is Bromodomain adjacent to zinc finger domain protein 2B (Homo sapiens) (UniProt Q9UIF8). In words: Binding affinity to human recombinant His6-tagged BAZ2B (S1858 to S1972 residues) expressed in Escherichia coli BL21 (DE3) cells assessed as change in melting temperature at 200 uM incubated for 30 mins by SYPRO orange dye based thermal shift assay. The procedure, abridged:
as §1

Assay [8] addresses T2, Bromodomain-containing protein 1 (Homo sapiens) (UniProt O95696).
T2 sequence (whole entry): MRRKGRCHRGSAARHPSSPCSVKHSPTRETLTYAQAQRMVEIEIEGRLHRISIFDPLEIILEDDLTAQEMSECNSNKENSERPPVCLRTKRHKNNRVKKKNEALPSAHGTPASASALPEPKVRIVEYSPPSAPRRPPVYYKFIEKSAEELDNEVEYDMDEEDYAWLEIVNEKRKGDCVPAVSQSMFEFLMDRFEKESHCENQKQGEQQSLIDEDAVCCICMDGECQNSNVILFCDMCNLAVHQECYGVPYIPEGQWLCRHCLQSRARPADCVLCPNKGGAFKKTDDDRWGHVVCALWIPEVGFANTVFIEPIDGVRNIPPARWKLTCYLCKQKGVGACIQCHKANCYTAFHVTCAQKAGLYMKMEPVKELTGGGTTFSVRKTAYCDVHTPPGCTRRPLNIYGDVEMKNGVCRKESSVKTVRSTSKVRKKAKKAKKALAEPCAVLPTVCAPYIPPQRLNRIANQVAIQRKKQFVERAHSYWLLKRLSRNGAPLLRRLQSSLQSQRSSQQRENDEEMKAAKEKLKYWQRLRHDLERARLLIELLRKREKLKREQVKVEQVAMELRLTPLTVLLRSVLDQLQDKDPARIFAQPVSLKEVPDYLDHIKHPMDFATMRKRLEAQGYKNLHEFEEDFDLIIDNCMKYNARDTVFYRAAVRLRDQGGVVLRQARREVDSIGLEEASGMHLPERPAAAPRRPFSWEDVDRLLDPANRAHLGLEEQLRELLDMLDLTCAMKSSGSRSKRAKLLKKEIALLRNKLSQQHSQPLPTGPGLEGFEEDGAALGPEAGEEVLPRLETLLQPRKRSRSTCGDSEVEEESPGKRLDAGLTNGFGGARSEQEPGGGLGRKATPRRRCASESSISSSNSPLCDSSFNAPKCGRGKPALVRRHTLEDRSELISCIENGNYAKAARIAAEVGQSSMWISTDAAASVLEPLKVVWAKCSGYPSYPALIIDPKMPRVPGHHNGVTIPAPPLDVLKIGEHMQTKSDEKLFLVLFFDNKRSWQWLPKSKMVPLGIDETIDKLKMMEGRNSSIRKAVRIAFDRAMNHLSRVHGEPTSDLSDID
In words: Binding affinity to human recombinant His6-tagged BRD1 (E556 to A688 residues) expressed in Escherichia coli BL21 (DE3) cells assessed as change in melting temperature at 200 uM incubated for 30 mins by SYPRO orange dye based thermal shift assay. In short, it runs like this: as §1

For assay [9], the target named is Transcription initiation factor TFIID subunit 1 (Homo sapiens) (UniProt P21675). Nature of the assay: Binding affinity to human recombinant His6-tagged TAF1 bromodomain 1 (R1377 to D1503 residues) expressed in Escherichia coli BL21 (DE3) cells assessed as change in melting temperature at 200 uM incubated for 30 mins by SYPRO orange dye based thermal shift assay. The procedure, abridged: as §1
Transcription initiation factor TFIID subunit 1 (Homo sapiens), sequence (P21675 whole entry, the tested form may be a part): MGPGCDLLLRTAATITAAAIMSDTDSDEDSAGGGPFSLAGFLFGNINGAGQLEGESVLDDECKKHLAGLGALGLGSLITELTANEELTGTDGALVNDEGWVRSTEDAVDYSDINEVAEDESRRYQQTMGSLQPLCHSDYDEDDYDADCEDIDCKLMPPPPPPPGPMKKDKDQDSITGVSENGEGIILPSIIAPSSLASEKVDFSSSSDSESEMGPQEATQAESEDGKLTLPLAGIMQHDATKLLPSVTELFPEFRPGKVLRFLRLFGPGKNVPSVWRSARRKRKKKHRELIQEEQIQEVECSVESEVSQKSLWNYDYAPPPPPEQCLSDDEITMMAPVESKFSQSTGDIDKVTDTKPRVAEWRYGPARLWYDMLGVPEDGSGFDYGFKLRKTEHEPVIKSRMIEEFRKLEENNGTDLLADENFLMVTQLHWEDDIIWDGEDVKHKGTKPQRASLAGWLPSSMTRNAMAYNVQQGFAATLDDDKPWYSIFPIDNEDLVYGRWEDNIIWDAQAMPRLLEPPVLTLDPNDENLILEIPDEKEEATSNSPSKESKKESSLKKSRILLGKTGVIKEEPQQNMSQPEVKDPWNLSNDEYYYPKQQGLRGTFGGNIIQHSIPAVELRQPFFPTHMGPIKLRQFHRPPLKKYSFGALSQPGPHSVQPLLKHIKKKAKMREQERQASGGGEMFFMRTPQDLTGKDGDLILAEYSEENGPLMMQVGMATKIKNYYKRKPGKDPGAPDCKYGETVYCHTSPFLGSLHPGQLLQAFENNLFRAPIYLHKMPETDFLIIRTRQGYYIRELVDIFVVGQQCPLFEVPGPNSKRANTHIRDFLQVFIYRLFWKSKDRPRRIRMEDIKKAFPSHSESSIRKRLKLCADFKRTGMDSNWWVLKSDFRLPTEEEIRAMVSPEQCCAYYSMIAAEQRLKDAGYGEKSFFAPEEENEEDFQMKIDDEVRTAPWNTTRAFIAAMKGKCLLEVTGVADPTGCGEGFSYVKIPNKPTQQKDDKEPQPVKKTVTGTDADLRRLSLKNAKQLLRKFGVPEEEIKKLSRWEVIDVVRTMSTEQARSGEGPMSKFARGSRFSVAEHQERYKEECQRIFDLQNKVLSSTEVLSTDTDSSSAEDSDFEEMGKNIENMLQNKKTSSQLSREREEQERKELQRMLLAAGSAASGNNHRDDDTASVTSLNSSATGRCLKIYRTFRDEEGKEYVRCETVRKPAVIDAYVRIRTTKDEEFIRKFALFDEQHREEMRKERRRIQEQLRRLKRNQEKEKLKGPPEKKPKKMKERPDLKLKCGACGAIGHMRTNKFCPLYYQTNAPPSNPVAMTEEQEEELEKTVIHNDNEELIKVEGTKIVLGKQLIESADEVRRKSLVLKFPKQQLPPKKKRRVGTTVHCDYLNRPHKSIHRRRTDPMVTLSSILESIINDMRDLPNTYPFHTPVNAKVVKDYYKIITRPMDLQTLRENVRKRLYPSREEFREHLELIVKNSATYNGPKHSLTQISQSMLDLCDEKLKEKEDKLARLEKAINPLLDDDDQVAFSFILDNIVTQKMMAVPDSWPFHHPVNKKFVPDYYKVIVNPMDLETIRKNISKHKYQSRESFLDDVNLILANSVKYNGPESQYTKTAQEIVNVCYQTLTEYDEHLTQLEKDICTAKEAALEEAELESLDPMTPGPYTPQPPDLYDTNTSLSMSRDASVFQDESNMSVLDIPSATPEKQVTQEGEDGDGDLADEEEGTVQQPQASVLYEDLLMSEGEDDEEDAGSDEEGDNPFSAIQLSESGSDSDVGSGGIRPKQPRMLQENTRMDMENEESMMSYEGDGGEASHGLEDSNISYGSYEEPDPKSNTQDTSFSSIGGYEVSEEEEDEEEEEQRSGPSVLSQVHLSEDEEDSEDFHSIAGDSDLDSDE

Assay [10] addresses Histone-lysine N-methyltransferase ASH1L (Homo sapiens) (UniProt Q9NR48). Nature of the assay: Binding affinity to human recombinant His6-tagged ASH1L (E2433 to E2564 residues) expressed in Escherichia coli BL21 (DE3) cells assessed as change in melting temperature at 200 uM incubated for 30 mins by SYPRO orange dye based thermal shift assay. In short, it runs like this: as §1

Assay [11] addresses Histone acetyltransferase p300 (Homo sapiens) (UniProt Q09472). Nature of the assay: Binding affinity to human recombinant His6-tagged EP300 (A1040 to G1161 residues) expressed in Escherichia coli BL21 (DE3) cells assessed as change in melting temperature at 200 uM incubated for 30 mins by SYPRO orange dye based thermal shift assay. The procedure, abridged:
as §1

The target of assay [12] is CREB-binding protein (Homo sapiens) (UniProt Q92793). In words: Binding affinity to human recombinant His6-tagged CREBBP (R1081 to G1197 residues) expressed in Escherichia coli BL21 (DE3) cells assessed as change in melting temperature at 200 uM incubated for 30 mins by SYPRO orange dye based thermal shift assay. In short, it runs like this:
as §1

Assay [13] concerns LNCaP. In words: Antiproliferative activity against AR-positive human LNCAP cells assessed as reduction in cell viability incubated for 96 hrs by cell-titer glo assay. In kind it is functional, cell-based. The procedure, abridged: (§2)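 Prostate cancer cells treated across a concentration range; viability read by CellTiter-Glo luminescence; experiments in triplicate; IC50 derived from the dose–response curves.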

Assay [14] deals with LNCaP C4-2B. Nature of the assay: Antiproliferative activity against AR-positive human C4-2B cells assessed as reduction in cell viability incubated for 96 hrs by cell-titer glo assay. In kind it is functional, cell-based. The procedure, abridged:
as §2

Assay [15] concerns VCaP. Nature of the assay: Antiproliferative activity against AR-positive human VCaP cells assessed as reduction in cell viability incubated for 144 hrs by cell-titer glo assay. The assay is classed as functional, cell-based. The procedure, abridged:
as §2

CREB-binding protein (Homo sapiens), sequence (Q92793 2-2442 limits assumed): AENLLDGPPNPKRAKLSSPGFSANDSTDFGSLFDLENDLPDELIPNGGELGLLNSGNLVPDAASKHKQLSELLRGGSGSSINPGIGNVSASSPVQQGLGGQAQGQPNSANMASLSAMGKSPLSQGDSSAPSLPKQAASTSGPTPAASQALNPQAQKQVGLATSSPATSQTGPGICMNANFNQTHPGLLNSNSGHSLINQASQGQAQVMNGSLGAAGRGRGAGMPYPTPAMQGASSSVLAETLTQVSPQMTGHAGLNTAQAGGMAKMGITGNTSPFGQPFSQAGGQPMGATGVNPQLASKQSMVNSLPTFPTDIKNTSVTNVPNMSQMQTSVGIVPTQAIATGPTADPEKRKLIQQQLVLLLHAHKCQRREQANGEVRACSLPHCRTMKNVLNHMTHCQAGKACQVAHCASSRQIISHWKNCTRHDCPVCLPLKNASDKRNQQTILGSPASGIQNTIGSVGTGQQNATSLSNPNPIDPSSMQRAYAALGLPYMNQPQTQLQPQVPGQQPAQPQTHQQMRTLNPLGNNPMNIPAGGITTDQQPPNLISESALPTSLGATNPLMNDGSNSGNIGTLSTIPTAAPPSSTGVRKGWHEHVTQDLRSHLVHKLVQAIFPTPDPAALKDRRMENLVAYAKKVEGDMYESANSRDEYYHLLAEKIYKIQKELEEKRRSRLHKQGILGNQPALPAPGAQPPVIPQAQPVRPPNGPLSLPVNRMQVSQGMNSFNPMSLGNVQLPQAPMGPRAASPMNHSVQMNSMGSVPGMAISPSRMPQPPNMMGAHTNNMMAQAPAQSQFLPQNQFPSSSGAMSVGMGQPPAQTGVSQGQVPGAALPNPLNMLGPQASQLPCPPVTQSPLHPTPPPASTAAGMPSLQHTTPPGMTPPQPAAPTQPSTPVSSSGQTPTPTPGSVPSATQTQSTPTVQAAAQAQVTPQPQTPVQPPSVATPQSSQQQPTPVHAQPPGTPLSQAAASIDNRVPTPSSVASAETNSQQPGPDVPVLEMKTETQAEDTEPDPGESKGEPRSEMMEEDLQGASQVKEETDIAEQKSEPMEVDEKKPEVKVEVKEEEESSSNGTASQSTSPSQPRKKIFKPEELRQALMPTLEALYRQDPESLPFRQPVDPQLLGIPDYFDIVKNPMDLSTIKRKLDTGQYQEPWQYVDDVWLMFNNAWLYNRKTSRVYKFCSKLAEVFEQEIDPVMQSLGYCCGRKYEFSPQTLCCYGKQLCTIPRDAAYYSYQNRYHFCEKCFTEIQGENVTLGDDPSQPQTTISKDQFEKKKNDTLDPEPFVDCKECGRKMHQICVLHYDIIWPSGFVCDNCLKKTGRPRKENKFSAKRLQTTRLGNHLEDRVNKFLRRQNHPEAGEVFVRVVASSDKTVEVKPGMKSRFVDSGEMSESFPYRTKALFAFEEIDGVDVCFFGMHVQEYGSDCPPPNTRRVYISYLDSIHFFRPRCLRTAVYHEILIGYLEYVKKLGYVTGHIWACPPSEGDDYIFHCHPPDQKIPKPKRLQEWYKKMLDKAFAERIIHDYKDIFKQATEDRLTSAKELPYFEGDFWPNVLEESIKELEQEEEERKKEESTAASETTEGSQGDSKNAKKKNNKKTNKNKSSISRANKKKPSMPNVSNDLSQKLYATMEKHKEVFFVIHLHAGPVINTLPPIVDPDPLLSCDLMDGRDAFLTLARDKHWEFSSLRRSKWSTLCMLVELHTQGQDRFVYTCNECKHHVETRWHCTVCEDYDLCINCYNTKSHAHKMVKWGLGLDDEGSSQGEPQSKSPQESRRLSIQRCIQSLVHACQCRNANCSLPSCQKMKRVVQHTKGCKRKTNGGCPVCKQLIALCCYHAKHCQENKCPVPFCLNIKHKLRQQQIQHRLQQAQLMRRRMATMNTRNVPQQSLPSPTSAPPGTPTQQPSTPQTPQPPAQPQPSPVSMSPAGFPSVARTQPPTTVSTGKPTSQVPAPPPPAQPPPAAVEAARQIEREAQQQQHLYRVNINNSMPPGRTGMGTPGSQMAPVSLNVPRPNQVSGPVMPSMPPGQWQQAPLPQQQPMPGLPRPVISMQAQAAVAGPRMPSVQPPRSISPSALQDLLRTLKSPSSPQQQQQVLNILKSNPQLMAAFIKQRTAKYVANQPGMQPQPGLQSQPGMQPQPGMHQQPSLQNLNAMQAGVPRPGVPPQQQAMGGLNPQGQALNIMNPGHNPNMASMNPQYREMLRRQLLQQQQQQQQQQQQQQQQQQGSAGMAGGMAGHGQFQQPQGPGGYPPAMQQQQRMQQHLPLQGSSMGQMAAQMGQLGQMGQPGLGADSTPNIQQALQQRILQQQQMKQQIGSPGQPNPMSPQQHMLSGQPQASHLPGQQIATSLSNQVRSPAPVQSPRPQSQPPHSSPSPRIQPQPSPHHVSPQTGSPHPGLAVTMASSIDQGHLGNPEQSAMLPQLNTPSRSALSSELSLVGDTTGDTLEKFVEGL
Bromodomain-containing protein 3 (Homo sapiens), sequence (Q15059 2-726 limits assumed): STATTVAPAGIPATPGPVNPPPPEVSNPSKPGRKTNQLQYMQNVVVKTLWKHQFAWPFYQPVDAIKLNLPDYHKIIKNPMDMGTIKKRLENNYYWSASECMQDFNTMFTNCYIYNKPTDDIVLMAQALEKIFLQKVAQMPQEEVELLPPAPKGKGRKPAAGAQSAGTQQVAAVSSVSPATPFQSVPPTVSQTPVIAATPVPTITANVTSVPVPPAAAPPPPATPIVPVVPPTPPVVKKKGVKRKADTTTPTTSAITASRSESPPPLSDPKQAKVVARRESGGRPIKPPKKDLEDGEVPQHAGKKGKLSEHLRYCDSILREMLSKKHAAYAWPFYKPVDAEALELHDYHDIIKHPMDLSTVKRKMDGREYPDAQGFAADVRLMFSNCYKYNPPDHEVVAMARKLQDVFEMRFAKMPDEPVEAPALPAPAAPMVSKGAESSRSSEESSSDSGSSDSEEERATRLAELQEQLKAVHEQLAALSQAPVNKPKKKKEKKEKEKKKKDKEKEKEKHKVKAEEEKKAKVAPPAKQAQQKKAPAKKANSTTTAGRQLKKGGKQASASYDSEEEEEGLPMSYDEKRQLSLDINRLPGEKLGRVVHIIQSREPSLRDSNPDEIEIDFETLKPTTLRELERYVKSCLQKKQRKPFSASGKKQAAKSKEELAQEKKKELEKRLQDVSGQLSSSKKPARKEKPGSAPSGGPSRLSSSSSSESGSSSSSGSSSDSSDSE

Turning to `Cc1noc2ccc(-c3nc4ccc(N5CCOC[C@@H]5C)cc4n3CC3CCCCC3)cc12`, the dissociation constant (Kd) in assay [1] turned out to be 81 nM. Besides, the TdeltaS in assay [2] was -2.2 kcal/mol. In addition, the deltaH in [3] is -11.9 kcal/mol. The deltaG in [4] was -9.7 kcal/mol. Further, the ΔTm in assay [5] is 8.7 °C; in [6], 3.6 °C; in [7], -0.6 °C; in [8] it was 0.3 °C; in assay [9], -0.9 °C; in [10] it was -0.5 °C. Moreover, the ΔTm in assay [11] and in [12] was 0.3 °C in each case. Besides, the values for the IC50 in assay [13], in assay [14] and in assay [15] were 470 nM, 840 nM and 290 nM, respectively.
Take `COc1cc2onc(C)c2cc1NS(=O)(=O)c1cc(Br)ccc1OC`: the Kd in assay [1] was 82 nM. In [2], the TdeltaS is -2.5 kcal/mol. The deltaH in assay [3] was -12.2 kcal/mol. The deltaG in assay [4] is -9.7 kcal/mol. In addition, the ΔTm in assay [5] is 8.1 °C; in [6], 5.6 °C; in assay [7], 0 °C; in assay [8], -0.1 °C; in assay [9] it was 0.1 °C; in assay [10], 0.3 °C. The values for the ΔTm in assay [11] and in [12] were 2 °C and 1.4 °C, respectively. Besides, the half-maximal inhibitory concentration (IC50) turned out to be 1060 nM in [13], 2620 nM in assay [14] and 630 nM in assay [15].
For the compound `Cc1noc2c(Br)cc(-c3nc4ccc(N5CCOCC5)cc4n3CC3CCCCC3)cc12`, the Kd in [1] was determined as 159 nM. Also, in assay [2], the TdeltaS is -1.4 kcal/mol. In addition, in assay [3], the deltaH was -10.7 kcal/mol. Also, the deltaG in assay [4] was -9.3 kcal/mol. The shift in melting temperature (ΔTm) was 8.9 °C in [5]; 4.2 °C in assay [6]; -0.6 °C in assay [7]; 0 °C in [8]; -0.6 °C in assay [9]; -0.9 °C in [10]. Also, the results for the ΔTm in [11] and in assay [12] were -0.3 °C and 0 °C, respectively. Further, the IC50 in assay [13] worked out at 570 nM; in assay [14], 850 nM; in assay [15], 500 nM.
With `CNc1cc2onc(C)c2cc1NS(=O)(=O)c1cc(Br)ccc1OC`, in [1], the Kd worked out at 164 nM. In assay [2], the TdeltaS was -6 kcal/mol. In assay [3], the deltaH was -15.3 kcal/mol. The deltaG in [4] is -9.3 kcal/mol. In addition, the ΔTm in assay [5] was 6.5 °C; in assay [6], 5.1 °C; in assay [7], 0.3 °C; in assay [8], -0.4 °C; in [9] it was -0.1 °C; in [10] it was -0.1 °C. Also, the ΔTm worked out at 2.3 °C in assay [11] and 2.1 °C in assay [12]. The IC50 was determined as 6160 nM in assay [13], 6430 nM in [14] and 3020 nM in assay [15].

One may read the Kd as the concentration at which binding is half-saturated. As a reminder, the ΔTm is the shift of the melting midpoint relative to a reference. Broadly, the IC50 is the concentration that inhibits the measured activity by half.
